Screening data (PubChem BioAssay)
TDP2 inh = blocks human TDP2 phosphodiesterase activity; AID 720702; 370,000 compounds, 0.34% hits; inhibition, % at 12.8 µM; recombinant TDP2, T5PNP hydrolysis, p-nitrophenol absorbance 415 nm; O95551;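 active = inhibition above the mean of all tested compounds plus 3 SD, set per campaign, cut at about 25% in these data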;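 also: 0% = DMSO with enzyme and 100% = buffer with substrate but no TDP2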
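Assay system: recombinant human TDP2 / Reagent: T5PNP substrate at 5 mM, a TopII-DNA adduct mimic / Measured by: epi absorbance from released p-nitrophenol / Evaluation: % inhibition relative to enzyme-containing and enzyme-free wells / Control set: enzyme-free and DMSO wells / Replicates: each compound tested once, singlicate / Schedule: enzyme reaction with compound for 2 h at 37 °C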
CTSL1 counter = counter-screen for PFM18AAP inhibitors: inhibitors of F. hepatica cathepsin L1; recombinant F. hepatica cathepsin L1, Z-Leu-Arg-MCA fluorescence; inhibition, % at 5.96 µM; 300,000 compounds, 0.49% hits;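 active = inhibition above the mean of all tested compounds plus 3 SD, set per screening campaign, cut at about 17% in these data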;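 also: 0% = plate median of test compound wells and 100% = 1 µM Z-Phe-Ala-diazomethylketone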
SUMO HTRF inh = inhibitors of human SUMOylation (UBC9) | 290,000 compounds, 0.36% hits | P63279 | HTRF SUMOylation assay, SAE1/SAE2 + UBC9, in vitro | inhibition, % at 35 µM; in the data active = inhibition above about 50%, passing the limit was not always enough
Target sequence (P63279 whole entry, looked up): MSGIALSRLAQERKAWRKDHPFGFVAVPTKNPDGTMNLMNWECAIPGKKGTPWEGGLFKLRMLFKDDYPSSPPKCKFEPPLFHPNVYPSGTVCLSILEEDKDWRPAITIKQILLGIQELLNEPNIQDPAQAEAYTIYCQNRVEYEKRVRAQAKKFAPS
NSD2 HMT inh = NSD2 (human) methyltransferase inhibition; O96028; NSD2 peptide methylation, AlphaScreen, 120 min; inhibition, % at 12.5 µM; 310,000 compounds, 0.54% hits; in the data active = inhibition above about 50%
AlphaScreen art = AlphaScreen assay artifact in NSD2 counter-screen | AC35, µM (highest dose often 10 µM), for the others: top-dose activity change, negative = signal loss | AlphaScreen artifact counterscreen, preloaded methylated H4 peptide | 1,500 compounds, 9.4% hits | shares compounds with NSD2 HMT inh; call rule not given here
Active calls of the source: *; nt = not tested or not shown. An excerpt weighted towards active compounds, which were near 1.2% of everything screened.

SMILES	TDP2 inh	CTSL1 counter	SUMO HTRF inh	NSD2 HMT inh	AlphaScreen art
COC(=O)C(C(C)=O)C1=C/C(=N\S(=O)(=O)c2ccc(C)cc2)c2ccccc2C1=O (configuration not stated)	nt	-1	7	nt	nt
c1ccc(CN2CCN(c3nc(-c4ccccc4)nc(-n4ccnc4)n3)CC2)cc1	nt	7	7	63*	-4%
Cc1ccc(Cl)c(OCC(=O)Nc2cc(S(=O)(=O)N3CCOCC3)ccc2N2CCCC2)c1	-9	2	1	73*	-4%
CCC(=O)Nc1ccc(NC(=O)CSc2nnnn2-c2ccc3c(c2)OCCO3)cc1	5	1	1	-3	nt
C=CCn1c(SCc2ccc(C#N)cc2)nnc1-c1ccc(C)cc1	-6	-10	14	61*	-2%
c1coc(CNCCCN2CCOCC2)c1	1	1	-1	56*	-4%
Cc1ccc(Nc2nnc(SCC(=O)Nc3ccc(S(=O)(=O)N4CCOCC4)cc3)s2)cc1	1	1	-16	62*	-3%
C=CCN(CC=C)Cc1c(C)[nH]c2c(C)c(C)ccc2c1=O	8	7	1	0	nt
CCN(CC)CCCNC(=O)C1CCN(C(=O)c2oc3cc4sc(N(C)C)nc4cc3c2C)CC1	6	0	42	57*	0%
C[C@H]1[C@@H](OC(=O)Nc2cccc(C(F)(F)F)c2)CC[C@@]23CCCN2C(=O)CCC[C@@H]13	3	nt	nt	2	nt
CCOC(=O)CNc1nc(Cl)nc(N2CCCCC2)n1	6	1	3	1	nt
COC1=CC(=NCl)C=CC1=NCl	nt	nt	nt	-10	nt
C/C(=N/NC(=O)c1ccncc1)c1cc2ccc(O)cc2oc1=O	-17	0	1	2	nt
CCc1ccc(Nc2ccc3nonc3c2[N+](=O)[O-])cc1	-11	1	nt	31	nt
COc1ccc(OCCN2CCC(C(=O)NC(C)c3cccc4ccccc34)CC2)cc1 (configuration not stated)	-4	nt	nt	-1	nt
CCCCN(Cc1ccccc1)C(=O)C1CCC(=O)N(CCc2ccccn2)C1 (configuration not stated)	5	0	3	-2	nt
Cc1cccc(Nc2nnc(-c3ccc(N4CCOCC4)c([N+](=O)[O-])c3)c3ccccc23)c1	-6	0	11	53*	-10%
C=CCOc1ccc(NC(=O)C2CC(=O)N(C(C)C)C2)cc1 (configuration not stated)	-3	-3	-5	56*	3%
Cc1ccc2nc(-c3ccc4c(c3)OCCO4)cn2c1	9	1	8	3	nt
COc1ccc(-n2ncc3c(NCCCn4ccnc4)ncnc32)cc1	4	-1	15	121*	0%
Cc1cccc(N(CC(=O)NC(C)(C)C)C(=O)CS(=O)CC(=O)Nc2ccc3c(c2)OCO3)c1 (configuration not stated)	-10	13	20	52*	3%
COc1ccc(S(=O)(=O)N2CCOCC2)cc1NC(=O)CCCOc1ccc(C(C)=O)cc1	-2	nt	nt	-1	nt
CC(=O)Nc1cccc(C(=O)OCc2ccccc2)c1	3	-2	6	57*	-4%
CCOc1ccccc1NCc1nnc(-c2ccccc2)o1	-3	-2	5	66*	-2%
CC(Cc1c[nH]c2ccccc12)C(=O)NCc1ccco1 (configuration not stated)	18	-3	-8	63*	-5%
SMILES	TDP2 inh	CTSL1 counter	SUMO HTRF inh	NSD2 HMT inh	AlphaScreen art
CCOC(=O)c1c(C)[nH]c(C)c1C(=O)COC(=O)[C@@H]1CCCN1S(=O)(=O)c1ccc(Cl)cc1	-10	-5	-2	76*	-5%
Cc1cc(C)c[n+](C2=C([O-])c3ccccc3C(=O)/C2=N\S(=O)(=O)c2cccs2)c1	0	13	28	3	nt
Cc1ccnc(NC(=O)CCNC(=O)c2ccccc2Cl)c1	-1	0	6	0	nt
CSc1ccc(CN2CCC(C)(Oc3cnc(Cl)c4ccccc34)C2)cc1 (configuration not stated)	6	nt	nt	3	nt
CN(C)/C=N/c1nc2nccc(-c3ccc(F)cc3)n2n1	7	4	52*	-4	nt
O=C(O)C1C2C=CC(C2)C1C(=O)Nc1ccc2c(c1)OCCO2 (configuration not stated)	nt	0	9	nt	nt
CCN(CC)c1nc(C#N)nc(N(CC)CC)n1	4	nt	17	2	nt
COc1ccc(/C=C(\C#N)C(=O)Nc2cccc3ncccc23)cc1OC	-3	-1	25	6	nt
